Screening results (PubChem BioAssay)
Only some compounds are listed: those with a hit (about 4.9% of all), similar ones and a draw of the others.
STAT1 act: increases IFN-gamma driven STAT1 reporter signal; NIH 3T3 STAT1-luciferase reporter, luminescence; 100% = IFN-gamma alone, no compound; activation (% of control), % at 5.5 µM; 200,000 tested, 2.6% active;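 active means activation above the screen-wide mean activation plus 3 SD, cut at about 130% in these data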;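 further: raw ratio to IFN-gamma control signal so 100% means no change and 0% no light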
STAT3 inh: inhibitors of IL-6 induced STAT3 signaling; U3A cells, IL-6 STAT3-luciferase reporter, luminescence; host cell line lacks STAT1; inhibition, % at 5.5 µM; 190,000 tested, 0.89% active; AID 862;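 active means inhibition above the mean inhibition across all screened compounds plus 3 SD, cut at about 44% in these data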;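 further: 0% = DMSO only wells and 100% = 100 µM nifuroxazide control wells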
APP 5'UTR act: activates APP 5'UTR luciferase reporter; SH-SY5Y APP 5'UTR luciferase reporter, luminescence; zero percent = DMSO vehicle wells; activation, % at 2 µM; 190,000 tested, 1% active; AID 1276;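 active means activation above a set limit, based on mean plus 3 SD of controls, cut at about 140% in these data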
NF-kB neuron act: compounds increasing NF-kB expression in human neuronal cells; NF-kB reporter expression; stronger effect = higher value; fold change at 12.5 µM; 190,000 tested, 1.6% active; in the data active means fold change above about 3.3
STAT3 activator: increases IL-6 driven STAT3 reporter signal; 190,000 tested, 0.91% active; U3A cells, IL-6 STAT3-luciferase reporter, luminescence; 100% = signal with IL-6 EC80 alone; activation (% of control), % at 5.6 µM; AID 871;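 active means activation above the screen-wide mean of compound activation plus 3 SD, cut at about 130% in these data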;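 further: 0% = background luminescence of wells with medium and substrate only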
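Material: STAT3-luciferase reporter U3A cells; Probe or stimulus: IL-6 (33 ng/mL); Incubation: compound pre-incubation 1 h before IL-6, then 6 h stimulation at 37 °C; Technique: luminescence from STAT3-driven luciferase reporter; Evaluation: % activation versus median of IL-6-stimulated wells; Controls: IL-6-only high control.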
STAT1 inh: inhibitors of IFN-gamma induced STAT1 signaling. NIH 3T3 STAT1-luciferase reporter, luminescence. inhibition, % at 5.5 µM. 200,000 tested, 0.35% active;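 active means inhibition above a set limit, the mean inhibition across all tested compounds plus 3 SD, cut at about 34% in these data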;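 further: 0% = IFN-gamma with DMSO and 100% = IFN-gamma with 300 µM nifuroxazide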
* = called active by the depositor; x = no result shown.

SMILES | STAT1 act | STAT3 inh | APP 5'UTR act | NF-kB neuron act | STAT3 activator | STAT1 inh
Nc1n[nH]c(N)c1N=Nc1ccc(F)cc1 | 109.2 | 16.1 | 19.4 | 1.46 | 93.0 | -9.6
C/C(=N/NC(=O)c1ccoc1C)c1ccc(NC(=O)C2CCCC2)cc1 | 136.3* | 14.8 | 161.1* | 1.16 | 88.8 | -39.6
CCOc1cc(/C=C2/NC(=O)N(Cc3ccccc3F)C2=O)ccc1O | 104.3 | 18.2 | -25.1 | 5.89* | 86.5 | -10.8
CC(C)Cc1cc(C(=O)NCc2ccco2)no1 | 130.1* | x | 22.1 | 2.02 | x | -34.6
Cc1cccc(NC(=S)c2nc3ccccc3s2)c1 | 143.3* | -31.2 | 205.1* | 3.89* | 133.7* | -48.4
COc1ccc(/C=N/NC(=O)Cc2cc(OC)c(OC)cc2[N+](=O)[O-])cc1 | 101.4 | -10.5 | 14.4 | 1.17 | 104.3 | -1.6
Cc1cccc(N2CCN(C(=O)CCCSc3nc4ccccc4[nH]3)CC2)c1C | 94.8 | 2.3 | 9.4 | 0.56 | 101.4 | 5.7
Nn1c(SCc2ccccc2)nc2c(cnn2-c2ccccc2)c1=O | 135.0* | 8.0 | 93.3 | 2.08 | 97.6 | -39.2
COC(=O)C(C)Sc1ncnc2c1nnn2-c1ccc(F)cc1 (stereo not drawn) | 136.8* | 10.5 | 13.9 | 1.53 | 91.7 | -40.7
Cc1cc(Cl)ccc1OCC(=O)NNC(=O)C1CCCO1 (stereo not drawn) | 103.0 | 14.1 | 9.8 | 1.25 | 97.5 | -4.1
CC1CC(C)CN(S(=O)(=O)c2ccc(C(C)(C)C)cc2)C1 (stereo not drawn) | 80.5 | -12.5 | 6.6 | 0.9 | 109.8 | 20.9
CC(=O)N(C)c1ccc(N=Nc2c(C)[nH]n(C(N)=S)c2=O)cc1 | 147.8* | 21.6 | 139.3* | 4.54* | 90.0 | -53.3
COc1ccc(N=C2C(=O)N3c4c(cccc42)C(C)=CC3(C)C)cc1 | 104.9 | -10.5 | -4.3 | 0.87 | 104.3 | -5.3
CCN(Cc1cnn(C)c1)C(=O)CC1C(=O)NCCN1Cc1cccc(OC)c1OC (stereo not drawn) | 102.5 | 7.8 | 8.5 | 1.22 | 97.6 | -4.6
Cc1cc(SCC(=O)OC/C(O)=C(\C#N)c2nc3ccccc3[nH]2)c(C)cc1Br | 99.8 | 9.9 | 23.2 | 2.18 | 95.7 | -2.8
O=C(Nc1ccccc1)C1=C[C@H](c2ccc3c(c2)OCO3)C[C@H](OCCCCO)O1 | 120.7 | x | 13.8 | 1.25 | x | -20.5
Cc1cc(C2=NNC(=NC3CC3)SC2)c(C)n1-c1c(C)n(C)n(-c2ccccc2)c1=O | 97.2 | 7.9 | -15.6 | 1.21 | 96.3 | 3.1
Cn1c(Oc2ccc(Cl)cc2)c(C=O)c2ccccc21 | 86.4 | -35.0 | 6.0 | 1.34 | 141.0* | 15.1
Clc1ccc(-n2ncc3c(NCc4ccccn4)ncnc32)cc1 | 149.6* | 1.4 | 25.7 | 2.64 | 103.1 | -54.6
CC(=O)Nc1ccc(N/C=C/C(=O)c2ccco2)cc1 | 141.2* | 3.9 | 49.7 | 2.43 | 96.3 | -44.7
Cc1nc(C)c(-c2csc(Nc3ccc(F)cc3)n2)s1 | 142.3* | 5.3 | 74.9 | 1.17 | 106.3 | -47.3
COC(=O)c1ccc2nc(NC(=O)C(C)C)sc2c1 | 134.4* | 32.5 | 96.5 | 6* | 75.5 | -36.7
O=C(NC(=S)Nc1ccc(N2CCOCC2)c(Cl)c1)c1cncc(Br)c1 | 89.1 | 11.9 | 6.3 | 0.91 | 91.6 | 12.2
